Reference: ChEMBL document CHEMBL2380256, “Discovery of novel Jak2-Stat pathway inhibitors with extended residence time on target” (Bioorg Med Chem Lett, 2013)
Activity calls are given as the source filed them. The calls are words filed in the database; no cut-off is given here.

Assays:
[1] = target: T1, Tyrosine-protein kinase JAK3 (Homo sapiens, UniProt P52333); assay: Inhibition of JAK3 (unknown origin) using biotinylated poly-EY peptide as substrate after 60 mins by HTRF assay
T1 sequence (P52333 whole entry): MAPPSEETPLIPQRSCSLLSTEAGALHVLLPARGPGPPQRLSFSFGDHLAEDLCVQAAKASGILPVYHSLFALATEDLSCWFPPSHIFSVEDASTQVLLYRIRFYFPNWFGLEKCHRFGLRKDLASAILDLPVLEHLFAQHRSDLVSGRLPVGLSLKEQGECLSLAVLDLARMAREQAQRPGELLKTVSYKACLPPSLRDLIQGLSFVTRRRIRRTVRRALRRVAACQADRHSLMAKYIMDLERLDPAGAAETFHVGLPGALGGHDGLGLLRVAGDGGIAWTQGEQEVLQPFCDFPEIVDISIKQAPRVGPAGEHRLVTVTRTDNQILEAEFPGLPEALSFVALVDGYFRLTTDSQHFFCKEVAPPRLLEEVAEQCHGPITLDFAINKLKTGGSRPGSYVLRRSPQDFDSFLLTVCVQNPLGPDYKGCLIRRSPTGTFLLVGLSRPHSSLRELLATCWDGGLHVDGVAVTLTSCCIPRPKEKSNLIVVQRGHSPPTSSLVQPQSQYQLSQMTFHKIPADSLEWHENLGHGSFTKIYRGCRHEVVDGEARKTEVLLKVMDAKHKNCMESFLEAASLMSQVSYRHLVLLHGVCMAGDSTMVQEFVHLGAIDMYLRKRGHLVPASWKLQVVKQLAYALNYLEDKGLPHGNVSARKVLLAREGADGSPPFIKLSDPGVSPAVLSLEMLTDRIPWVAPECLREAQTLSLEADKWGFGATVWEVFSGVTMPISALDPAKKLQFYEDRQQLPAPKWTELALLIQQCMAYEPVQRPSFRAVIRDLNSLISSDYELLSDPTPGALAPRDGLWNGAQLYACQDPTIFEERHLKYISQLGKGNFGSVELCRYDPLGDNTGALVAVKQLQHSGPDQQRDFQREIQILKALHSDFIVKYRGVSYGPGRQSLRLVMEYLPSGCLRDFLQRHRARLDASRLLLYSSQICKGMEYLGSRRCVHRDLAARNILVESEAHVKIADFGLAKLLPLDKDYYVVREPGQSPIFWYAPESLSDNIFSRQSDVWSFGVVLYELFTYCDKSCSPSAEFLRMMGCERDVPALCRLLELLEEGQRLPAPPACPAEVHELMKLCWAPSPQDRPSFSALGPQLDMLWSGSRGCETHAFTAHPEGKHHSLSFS

[2] = Total plasma concentration in nude mouse allografted with mouse Ba/F3 cells expressing JAK2 TEL domain administered as po qd measured at 2 hrs; format: ADME, organism-based, BaF3
How it was run: (§1)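 Female nude mice implanted intravenously with Ba/F3 TEL-JAK2 cells on day 0 and dosed orally on day 10. Total plasma drug concentration was measured at the stated times post-dose, averaged over n = 3 per dose and time point.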

[3] = tested on: Mus musculus; assay: In vivo inhibition of JAK2 TEL domain (unknown origin) transfected in mouse Ba/F3 cells allografted in nude mouse assessed as inhibition of STAT5 phosphorylation at 10 mg/kg, po qd at 2 hrs relative to vehicle-treated control; format: functional; conditions: BaF3, 2 h
How it was run: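 Female nude mice implanted intravenously with Ba/F3 TEL-JAK2 cells on day 0 and given a single oral dose on day 10. pStat5 was measured at the stated times post-dose. % inhibition was scaled between vehicle and a control inhibitor as maximum and minimum, with n = 3 per dose and time point, reported as mean ±SD.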

[4] = target: Tyrosine-protein kinase JAK2 (Homo sapiens, UniProt O60674); assay: Inhibition of JAK2 (unknown origin) using biotinylated TYK2 peptide as substrate after 60 mins
Sequence of Tyrosine-protein kinase JAK2 (O60674 whole entry): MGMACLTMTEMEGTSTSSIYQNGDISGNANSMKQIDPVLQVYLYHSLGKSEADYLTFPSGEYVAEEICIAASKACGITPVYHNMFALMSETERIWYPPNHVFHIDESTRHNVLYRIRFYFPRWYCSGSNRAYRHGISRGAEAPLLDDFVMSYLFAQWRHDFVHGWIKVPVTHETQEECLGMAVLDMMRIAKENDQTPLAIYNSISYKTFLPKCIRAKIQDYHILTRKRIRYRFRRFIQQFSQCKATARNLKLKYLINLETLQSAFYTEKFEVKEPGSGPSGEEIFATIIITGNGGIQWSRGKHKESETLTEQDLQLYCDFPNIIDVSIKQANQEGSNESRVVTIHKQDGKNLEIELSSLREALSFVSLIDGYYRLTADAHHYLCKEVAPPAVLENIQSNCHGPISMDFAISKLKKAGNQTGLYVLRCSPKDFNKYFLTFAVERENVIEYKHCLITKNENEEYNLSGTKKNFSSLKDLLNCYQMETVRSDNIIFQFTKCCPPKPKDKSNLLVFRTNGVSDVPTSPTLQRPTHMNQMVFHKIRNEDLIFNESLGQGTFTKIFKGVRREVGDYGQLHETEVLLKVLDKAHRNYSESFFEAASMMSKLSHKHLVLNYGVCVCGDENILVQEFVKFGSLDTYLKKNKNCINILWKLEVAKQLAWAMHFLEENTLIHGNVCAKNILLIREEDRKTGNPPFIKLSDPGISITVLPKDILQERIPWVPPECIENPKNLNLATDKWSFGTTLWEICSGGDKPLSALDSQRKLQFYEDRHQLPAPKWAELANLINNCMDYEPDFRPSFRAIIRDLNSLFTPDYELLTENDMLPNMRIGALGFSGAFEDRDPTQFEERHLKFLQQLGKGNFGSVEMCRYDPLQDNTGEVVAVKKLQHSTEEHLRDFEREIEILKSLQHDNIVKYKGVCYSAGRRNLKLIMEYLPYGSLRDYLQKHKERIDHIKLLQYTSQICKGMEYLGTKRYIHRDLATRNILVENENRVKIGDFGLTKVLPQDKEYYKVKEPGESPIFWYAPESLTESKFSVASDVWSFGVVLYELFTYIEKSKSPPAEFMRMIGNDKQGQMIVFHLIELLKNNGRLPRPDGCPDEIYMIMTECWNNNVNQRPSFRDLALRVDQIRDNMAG

[5] = Intrinsic clearance in rat liver microsomes; format: ADME, Microsome; conditions: read-out: CLH
[6] = Growth inhibition of mouse BA/F3 cells transfected with JAK3 TEL domain after 24 hrs by Alamar Blue assay; format: functional, cell-based; conditions: BaF3, 24 h, read-out: GI50
[7] = species on record: Mus musculus; conditions: BaF3, 10 mg/kg
[8] = species on record: Homo sapiens; assay: Free drug level in human; format: ADME, organism-based; conditions: in vivo
[9] = Total plasma concentration in nude mouse allografted with mouse Ba/F3 cells expressing JAK2 TEL domain administered as po qd measured at 6 hrs; format: ADME, organism-based, BaF3; how it was run: as §1
[10] = Growth inhibition of mouse BA/F3 cells transfected with JAK2 TEL domain after 24 hrs by Alamar Blue assay; format: functional; conditions: BaF3, 24 h

IC50 [1]: 16.4 µM | concentration at 2 h [2]: 463 ng/mL | IC50 [4]: 0.02 µM | microsomal CLint [5]: 82 µL/min/mg | Drug uptake(free) [8]: 3% | concentration at 6 h [9]: 185 ng/mL
Structure (SMILES): Cc1cnc(Nc2nc(N[C@@H](C)c3ncc(F)cn3)c(F)c(N3CCOCC3)n2)s1
inhibition in vivo at 10 mg/kg [3]: 50% | GI50 [6]: 2.7 µM | inhibition [7]: inactive | GI50 [10]: 0.03 µM
